According to publication PMC5743405 (International Journal of Oncology, 2017):
“Also recorded” adds a separate entry of the source.

Legend:
[1] = test system: TET1/2 and SOCS3; conditions: human chondrosarcoma; ref previously reported ([8],[9]); cited from earlier work
[2] = test system: EDG3; assay: PathHunter β-arrestin; assay type: cell-based; conditions: antagonist mode, 6 μM
In short: (§1)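 Engineered cells express the receptor fused to one β-galactosidase fragment (ED) and β-arrestin fused to the complementing fragment (EA). Receptor activation recruits β-arrestin, which restores enzyme activity, and this is read by chemiluminescence (RLU). Agonist % activity is 100% × (test − vehicle)/(maximal control ligand − vehicle). Antagonist mode is challenged with an EC80 control agonist, and % inhibition is 100% × (1 − (test − vehicle)/(EC80 − vehicle)). Hits require >30% activity or >35% inhibition, plus a 3×SD RLU margin.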

[3] = test system: CHRM3; assay: PathHunter β-arrestin; assay type: cell-based; conditions: 6 μM
In short: as §1

[4] = test system: HRH3; assay: PathHunter β-arrestin; assay type: cell-based; conditions: 6 μM
In short: (§2)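 Vendor-run (DiscoveRx) PathHunter enzyme fragment complementation. β-Arrestin carries the EA fragment and the receptor carries ED; recruitment restores β-gal activity, read by chemiluminescence (RLU). Agonist % activity = vehicle-subtracted RLU relative to max control ligand (gpcrMAX) or to vehicle (orphanMAX). Antagonist % inhibition = 100% × (1 − vehicle-subtracted sample RLU / vehicle-subtracted EC80 agonist control RLU).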

[5] = test system: CCKAR; assay: PathHunter β-arrestin; assay type: cell-based; conditions: antagonist mode, 6 μM
In short: (§3)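 β-Arrestin recruitment assay: the enzyme acceptor is fused to β-arrestin and the ED fragment to the GPCR. Recruitment restores β-galactosidase, read by chemiluminescence. % activity = 100% × (test − vehicle)/(max control ligand − vehicle). % inhibition = 100% × (1 − (test − vehicle)/(EC80 control − vehicle)). An agonist hit needs >30% activity and RLU > baseline + 3×SD. An antagonist hit needs >35% inhibition and RLU < EC80 RLU − 3×SD.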

[6] = test system: GPR119; assay: PathHunter β-arrestin; assay type: cell-based; conditions: 6 μM
In short: as §2

[7] = test system: P2RY4; assay: PathHunter β-arrestin; assay type: cell-based; conditions: agonist mode, 6 μM
[8] = test system: TLR2; assay: western blot, JJ012 cells; assay type: cell-based, human; conditions: vs untreated control, overnight incubation
In short: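 JJ012 cells seeded at 1×10^6 cells/ml in 6-well clusters and incubated overnight at 37°C, 5% CO2 with or without test compound. Lysed with protease inhibitor (1:100) and centrifuged at 15,000 × g, 4°C. Protein loaded at 20 μg/lane with reducing agent, run on polyacrylamide gel, transferred to PVDF, probed with rabbit anti-TLR primaries and HRP-linked secondaries.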

[9] = test system: OPRL1; assay: PathHunter β-arrestin; assay type: cell-based; conditions: antagonist mode, 6 μM
In short: (§4)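 GPCR-ED fusion and β-arrestin-EA fusion; arrestin recruitment restores β-galactosidase, read by chemiluminescence. Antagonist mode uses EC80 agonist challenge. % inhibition = 100 × (1 − (test − vehicle RLU)/(EC80 control − vehicle RLU)). Hit requires >35% inhibition and mean RLU below EC80 RLU − 3 × EC80 SD.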

[10] = test system: OPRD1; assay: PathHunter β-arrestin; assay type: cell-based; conditions: antagonist mode, 6 μM
In short: as §4

[11] = test system: GPR1; assay: PathHunter β-arrestin; assay type: cell-based; conditions: antagonist mode, 6 μM
In short: as §2

[12] = test system: c-Myc; assay: RT2 qPCR primer assay, JJ012 cells; assay type: cell-based, human
In short: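 RNA extracted from treated and control JJ012 cells, checked by spectrophotometry and reverse transcribed. SYBR Green qPCR with custom primer assays on three samples in technical triplicates. Ct normalized to the average of GAPDH and ACTB. Fold change vs control by 2^−ΔΔCt, shown as a heat map of average Ct.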

[13] = test system: JJ012 chondrosarcoma cells; assay: immunocytochemistry, PRP-1 localization; assay type: cell-based, human; conditions: PRP-1 antibody, Zenon Alexa Fluor 488; DAPI nuclear stain
[14] = test system: C5AR1; assay: PathHunter β-arrestin; assay type: cell-based; conditions: antagonist mode, 6 μM
In short: as §3

[15] = test system: ADRA2B; assay: PathHunter β-arrestin; assay type: cell-based; conditions: antagonist mode, 6 μM
In short: as §3

[16] = test system: BDKRB1; assay: PathHunter β-arrestin; assay type: cell-based; conditions: 6 μM
In short: as §3

[17] = test system: CCR4; assay: PathHunter β-arrestin; assay type: cell-based; conditions: antagonist mode, 6 μM
In short: as §1

[18] = test system: CMKLR1; assay: PathHunter β-arrestin; assay type: cell-based; conditions: antagonist mode, 6 μM
In short: as §1

[19] = test system: MCHR1; assay: PathHunter β-arrestin; assay type: cell-based; conditions: 6 μM
In short: as §2

[20] = test system: HTR1E; assay: PathHunter β-arrestin; assay type: cell-based; conditions: 6 μM
In short: as §2

[21] = test system: HTR2C; assay: PathHunter β-arrestin; assay type: cell-based; conditions: 6 μM
In short: as §2

## Proline rich polypeptide 1 [PRP-1]
[1]
  expression of TET1/2 and SOCS3: significant upregulation
[2]
  % Inhibition: 1%
[3]; agonist mode
  % Activity: 2%
[3]; antagonist mode
  % Inhibition: −6%
[4]; agonist mode
  % Activity: 2%
[4]; antagonist mode
  % Inhibition: −6%
[5]
  % Inhibition: −3%
[6]; agonist mode
  % Activity: 3%
[6]; antagonist mode
  % Inhibition: −1%
[7]
  % Activity: −1%
[8]
  protein expression: strong upregulation; also recorded: upregulated protein expression of TLR1 and TLR2 in dose-dependent manner
[9]
  % Inhibition: −7%
[10]
  % Inhibition: −2%
[11]
  % Inhibition: −5%
[12]; 10 μg/ml PRP-1, heat map, technical triplicates
  gene expression: went down drastically
[12]; qRT-PCR, 1 and 10 μg/ml
  c-Myc gene expression, dose response: downregulation of its gene expression in dose-response manner
[13]
  localization: manifested its presence in the nucleus
[14]
  % Inhibition: 3%
[15]
  % Inhibition: 2%
[16]; agonist mode
  % Activity: 1%
[16]; antagonist mode
  % Inhibition: −8%
[17]
  % Inhibition: 2%
[18]
  % Inhibition: −2%
[19]; agonist mode
  % Activity: 1%
[19]; antagonist mode
  % Inhibition: −4%
[20]; agonist mode
  % Activity: 3%
[20]; antagonist mode
  % Inhibition: 5%
[21]; agonist mode
  % Activity: 1%
[21]; antagonist mode
  % Inhibition: −3%
